Most compounds without a hit are left out; they make up all but 3% or so of the library.
T cruzi repl – blocks replication of Trypanosoma cruzi; T. cruzi beta-gal in NIH3T3, luminescence, 90 h; inhibition, % (test concentration not listed); actives 1.4% (n = 300,000); AID 1885;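 active = mean inhibition across valid replicates above about 55%, limit read from the data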;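 note: signal also drops with host cell toxicity which is not excluded here; higher percent means less beta-gal luminescence so fewer parasites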
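System: mouse NIH/3T3 fibroblasts infected with β-gal-expressing T. cruzi Tulahuen C4 / Input: NIH/3T3 cells, 5,000 per well / Buffer or medium: Low-serum DMEM with 2% FBS / Probe or stimulus: 5000 reporter trypomastigotes per well / Schedule: ≥90 h infection period, 3 h prior cell attachment / Measured by: GalScreen luminescence, 60 min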
HSF-1 act – increases HSF-1 driven luciferase reporter signal; NIH3T3-HGL HSF-1 luciferase reporter, MG132, 8 h; 100% = twice DMSO control signal; activation, % at 9 µM; actives 1.7% (n = 300,000); AID 504408;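 active = mean replicate activation of at least 50% with a set share of replicates each reaching 50%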
PvdQ acylase – blocks Pseudomonas aeruginosa PvdQ acylase activity | purified PvdQ acylase, fluorescence plate reader | inhibition, % at 10 µM | actives 0.063% (n = 340,000) | AID 488965; in the data active = inhibition above about 30%, passing the limit was not always enough
N-glyco inh – N-linked glycosylation inhibition; reporter increase, % at 12.5 µM; AID 588692; actives 0.23% (n = 360,000); D54 ERlucT glycosylation luciferase reporter, 24 h; percent of 100 nM tunicamycin response;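 active = mean luciferase reporter signal, scaled so untreated is 0 and the glycosylation-blocking control 100, at or above a set limit in every replicate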;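 note: luciferase carries N-glycosylation sites so blocking glycosylation raises the light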
CaV13 FRET inh – Primary screen for inhibitors of IQ motif and Ca2+-dependent inactivation inhibitor domain binding in CACNA1D, Förster resonance energy transfer in living cells, …; HEK cells, CFP/YFP FRET ICDI-IQ, plate reader, 10 min; percent FRET-ratio fall versus neutral wells; inhibition, % at 12.3 µM; actives 0.098% (n = 340,000);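 active = mean replicate inhibition of at least 30% and at least 1% of replicates passing that level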
PfHsp90 yeast 2 – growth inhibition of yeast expressing Plasmodium Hsp90 | S. cerevisiae expressing PfHsp90, BacTiter-Glo ATP, 48 h; yeast lacking PDR1 and PDR3 efflux regulators | inhibition, % at 9.4 µM | actives 0.32% (n = 310,000) | AID 504621;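 active = every replicate shows inhibition above about 80%, whatever the replicate mean, limit read from the data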
Large screens that a line does not name were inactive.

COC(=O)C1=C(C(=O)OC)C2CCCC1C1N=NN(c3ccccc3)C21 (stereo not given)	none (no result: T cruzi repl, HSF-1 act, PvdQ acylase, N-glyco inh, PfHsp90 yeast 2)
O=C(Nc1ccc([N+](=O)[O-])cc1)Nc1ccc(N2CCOCC2)c2nonc12	T cruzi repl 71
CCC(=O)c1ccc(OC(=O)c2cccs2)cc1	PvdQ acylase 41
COC(=O)c1ccc(NC(=O)CCN2CCN(Cc3ccccc3)CC2)cc1	T cruzi repl 65
CCCCN(CCCNC(=O)C1CCN(S(=O)(=O)CC)CC1)c1ccccc1	HSF-1 act 64
CC12CCC3c4ccc(OCCCO)c([N+](=O)[O-])c4CCC3C1CCC2=O (stereo not given)	none (no result: T cruzi repl, HSF-1 act, PvdQ acylase, N-glyco inh, PfHsp90 yeast 2)
O=C1/C(=C/Nc2cccc([N+](=O)[O-])c2)CCc2ccccc21	HSF-1 act 73.4
COc1ccccc1C(=O)Nc1ccc2ccccc2c1	HSF-1 act 66
CCOC(=O)c1cc(-c2ccc(OC)cc2)n(CCC(=O)NC2CCN(Cc3ccccc3)CC2)c1C	none
Cc1ccc(-n2nnnc2C(Cl)(Cl)c2nnnn2-c2ccc(C)cc2)cc1	T cruzi repl 63.3, PfHsp90 yeast 2 128.4
CCOC(=O)C1(COCc2ccccc2)CCCCC1=O (stereo not given)	none (no result: T cruzi repl, HSF-1 act, PvdQ acylase, PfHsp90 yeast 2)
CCN(CC)C(=O)C1=C(C)N(CCCN2CCCC2=O)C(=O)C(CC(=O)NCCN2CCOCC2)C1 (stereo not given)	none (no result: T cruzi repl, HSF-1 act, PvdQ acylase, PfHsp90 yeast 2)
O=C(c1ccc(F)cc1)C(CN1CCOCC1)c1ccccc1 (stereo not given)	T cruzi repl 58
C[C@H](CO)N1C[C@H](C)[C@H](CN(C)Cc2cccc(F)c2)Oc2ncc(C3=CCCC3)cc2C1=O	none (no result: T cruzi repl, HSF-1 act, PvdQ acylase, N-glyco inh, PfHsp90 yeast 2)
c1ccc(CSc2nnc3ccc(-c4ccco4)nn23)nc1	none
CCN(CC1CCCN(CCc2cccc(OC)c2)C1)C(=O)c1ccc(COC)o1 (stereo not given)	T cruzi repl 77.4
O=C(Nc1ccc2cn[nH]c2c1)c1c(Cl)cccc1Cl	none
Cc1n[nH]c(C)c1S(=O)(=O)N(CC(=O)N1CCc2ccccc21)c1ccc(C(C)C)cc1	HSF-1 act 75.0
CN(C)CCN(C(=O)c1ccc2c(c1)OCCO2)c1nc2cc3c(cc2s1)OCO3	none (no result: CaV13 FRET inh)
O=C(NN1C(=O)/C(=C\c2ccc(O)c([N+](=O)[O-])c2)SC1=S)c1ccccc1Cl	PfHsp90 yeast 2 104
O=Cc1ccc([B-](F)(F)F)o1	none (no result: T cruzi repl, HSF-1 act, PvdQ acylase, N-glyco inh, PfHsp90 yeast 2)
Cc1c(-c2ccc(OCCN3CCOCC3)cc2)c(=O)oc2ccc3ccccc3c12	none (no result: T cruzi repl, HSF-1 act, PvdQ acylase, PfHsp90 yeast 2)
O=C(Nc1ccc2c(c1)OCCO2)c1ccc(NC(=O)C2CCCO2)cc1 (stereo not given)	CaV13 FRET inh 93
O=C1[C@@H]2Cc3c([nH]c4ccccc34)C(c3cccc([N+](=O)[O-])c3)N2C(=O)CN1C1CCN(Cc2ccccc2)CC1 (stereo not given in full)	T cruzi repl 70.9
CSc1ccc(/C=C/C(=O)c2ccc(O)cc2)cc1	HSF-1 act 60
Cc1cc(C)c2c(N=NN(C)C)[nH]nc2n1	PfHsp90 yeast 2 103.9
O=C(Nc1ccc2c(c1)OCCO2)c1ccccc1F	none (no result: CaV13 FRET inh)
COc1ccc(CCN2C(=O)c3ccccc3C2c2nnnn2Cc2ccccc2)cc1OC (stereo not given)	none (no result: T cruzi repl, HSF-1 act, PvdQ acylase, N-glyco inh, PfHsp90 yeast 2)
CCN(CC)CCCNc1nc2ccccc2c2nc(-c3ccncc3)nn12	N-glyco inh 119
O=c1[nH]sc2ccccc12	T cruzi repl 62.9
CC1CCC(C(C)C)C(OC(=O)Cn2c(-c3ccc(Cl)cc3)[n+](C)c3ccccc32)C1 (stereo not given)	none
COc1cc2nc(NCCCN3CCN(C)CC3)n3nc(-c4ccccc4)nc3c2cc1OC	T cruzi repl 62
O=C(Nc1ccc(F)c(Cl)c1)C1CC2CCC1C2 (stereo not given)	HSF-1 act 70.0
CCOC(=O)c1cc2c(=O)n3ccccc3nc2n(CCCOC)c1=NC(C)=O	none (no result: T cruzi repl, HSF-1 act, PfHsp90 yeast 2)
CC(C)CNC(=S)N1CCN(Cc2ccc3c(c2)OCO3)CC1	none
CS(=O)(=O)N(CC(=O)Nc1ccc(CC#N)cc1)c1ccc(C23CC4CC(CC(C4)C2)C3)cc1	T cruzi repl 70.1, HSF-1 act 60.4
Cc1ccc(Cc2c(-c3cccc(Br)c3)nc3c4ccccc4ccn23)cc1	none (no result: T cruzi repl, HSF-1 act, PvdQ acylase, N-glyco inh, PfHsp90 yeast 2)
Cc1ccc(-c2cc(C(=O)Nc3cnn(C45CC6CC(CC(C6)C4)C5)c3)no2)cc1	none
